From ChEMBL document CHEMBL1149182, “Cyclodextrin-derived diorganyl tellurides as glutathione peroxidase mimics and inhibitors of thioredoxin reductase and cancer cell growth” (J Med Chem, 2004) come the findings set out here.

In one assay the test system is MCF7. In words: Inhibition of growth of MCF-7 breast cancer cells in culture. The assay is classed as functional, cell-based. Conditions: Homo sapiens. The essentials:
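Human MCF-7 cells seeded at 3000/well in DMEM + 10% FBS, 16 h at 37 °C, 5.5% CO2, then compound 0.1–20 μM for 72 h. MTT added for 3 h, formazan dissolved in DMSO, dual OD read at 595/655 nm. Viability given as % of untreated control. IC50 is concentration halving growth versus control. Triplicate determinations.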

The target in assay [1] is T1, Thioredoxin reductase (Homo sapiens, UniProt Q16881+Q9NNW7+Q86VQ6). In words: Inhibition of thioredoxin reductase in the presence of thioredoxinand insulin. The assay is classed as protein assay. A digest of the protocol: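 Insulin reduction coupled to Trx/TrxR, final concentrations: 100 mM HEPES pH 7.2, 5 mM EDTA, 1 mM NADPH, 1.0 μM TrxR, 0.8 μM Trx, 2.5 mg/mL bovine insulin plus inhibitor. 30 min at 37 °C, stopped with 6 M guanidine HCl/50 mM Tris pH 8.0/10 mM DTNB, absorbance at 412 nm. IC50 for 50% inhibition of thionitrobenzoate formation.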

In assay [2] the target is T1, Thioredoxin reductase. As to the kind of experiment: Inhibition of thioredoxin reductase. It is filed as protein assay. The essentials:
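TrxR-only activity in HE buffer (100 mM HEPES pH 7.2, 5 mM EDTA) with 1.0 μM TrxR, 10 mM DTNB, 1 mM NADPH and inhibitor (final). Compound and enzyme added first, reaction started with NADPH/DTNB at 37 °C. OD 412 nm read every 10 s for initial linear rates. IC50 is 50% inhibition of thionitrobenzoate formation.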

Turning to `CCCC[Te]CC1O[C@@H]2O[C@@H]3C(CO)O[C@H](O[C@@H]4C(CO)O[C@H](O[C@@H]5C(CO)O[C@@H](O[C@@H]6C(CO)O[C@H](O[C@@H]7C(CO)O[C@H](O[C@@H]8C(CO)O[C@H](O[C@H]1C(O)C2O)C(O)C8O)C(O)C7O)C(O)C6O)C(O)C5O)C(O)C4O)C(O)C3O` (stereo partly specified), the IC50 in the assay with MCF7 worked out at 6 µM; on Thioredoxin reductase [1], 1.2 µM; on Thioredoxin reductase [2], 18 µM.

With `OCC1O[C@@H]2O[C@@H]3C(C[Se]c4ccccc4)O[C@H](O[C@@H]4C(CO)O[C@H](O[C@@H]5C(CO)O[C@H](O[C@@H]6C(CO)O[C@@H](O[C@@H]7C(CO)O[C@H](O[C@@H]8C(CO)O[C@H](O[C@H]1C(O)C2O)C(O)C8O)C(O)C7O)C(O)C6O)C(O)C5O)C(O)C4O)C(O)C3O` (stereo partly specified), the half-maximal inhibitory concentration (IC50) with MCF7 was found to be 10.2 µM; on Thioredoxin reductase [1] it was 18 µM; at Thioredoxin reductase [2] it was 17.8 µM.

As to `CN(C)c1ccc([Te]CC2O[C@@H]3O[C@@H]4C(CO)O[C@H](O[C@@H]5C(CO)O[C@H](O[C@@H]6C(CO)O[C@@H](O[C@@H]7C(CO)O[C@H](O[C@@H]8C(CO)O[C@H](O[C@@H]9C(CO)O[C@H](O[C@H]2C(O)C3O)C(O)C9O)C(O)C8O)C(O)C7O)C(O)C6O)C(O)C5O)C(O)C4O)cc1` (stereo partly specified), the results for the IC50 in the assay on MCF7, on Thioredoxin reductase [1] and against Thioredoxin reductase [2] were 10.4 µM, 3.4 µM and 0.26 µM, respectively.

On to `OCC1O[C@@H]2O[C@@H]3C(C[Te]c4ccc(O)cc4)O[C@H](O[C@@H]4C(CO)O[C@H](O[C@@H]5C(CO)O[C@H](O[C@@H]6C(CO)O[C@@H](O[C@@H]7C(CO)O[C@H](O[C@@H]8C(CO)O[C@H](O[C@H]1C(O)C2O)C(O)C8O)C(O)C7O)C(O)C6O)C(O)C5O)C(O)C4O)C(O)C3O` (stereo partly specified), for which the IC50 in the assay on MCF7 came out at 1.6 µM; at Thioredoxin reductase [1] it was 4 µM; against Thioredoxin reductase [2], 18 µM.

For `COc1ccc([Te]CC2O[C@@H]3O[C@@H]4C(CO)O[C@H](O[C@@H]5C(CO)O[C@H](O[C@@H]6C(CO)O[C@@H](O[C@@H]7C(CO)O[C@H](O[C@@H]8C(CO)O[C@H](O[C@@H]9C(CO)O[C@H](O[C@H]2C(O)C3O)C(O)C9O)C(O)C8O)C(O)C7O)C(O)C6O)C(O)C5O)C(O)C4O)cc1` (stereo partly specified), the IC50 in the assay on MCF7 was determined as 4.6 µM; at Thioredoxin reductase [1] it was 7.6 µM; against Thioredoxin reductase [2], 1.6 µM.

In the case of `OCC1O[C@@H]2O[C@@H]3C(C[Te]c4ccccc4)O[C@H](O[C@@H]4C(CO)O[C@H](O[C@@H]5C(CO)O[C@H](O[C@@H]6C(CO)O[C@@H](O[C@@H]7C(CO)O[C@H](O[C@@H]8C(CO)O[C@H](O[C@H]1C(O)C2O)C(O)C8O)C(O)C7O)C(O)C6O)C(O)C5O)C(O)C4O)C(O)C3O` (stereo partly specified), the figures for the IC50 in the assay with MCF7, at Thioredoxin reductase [1] and at Thioredoxin reductase [2] were 10.1 µM, 7.6 µM and 1.6 µM, respectively.

Regarding `OCC1O[C@@H]2O[C@@H]3C(CO)O[C@H](O[C@@H]4C(CO)O[C@H](O[C@@H]5C(CO)O[C@@H](O[C@@H]6C(CO)O[C@H](O[C@@H]7C(C[Te]CC8O[C@@H]9O[C@@H]%10C(CO)O[C@@H](O[C@@H]%11C(CO)O[C@H](O[C@@H]%12C(CO)O[C@H](O[C@@H]%13C(CO)O[C@H](O[C@@H]%14C(CO)O[C@H](O[C@@H]%15C(CO)O[C@H](O[C@H]8C(O)C9O)C(O)C%15O)C(O)C%14O)C(O)C%13O)C(O)C%12O)C(O)C%11O)C(O)C%10O)O[C@H](O[C@@H]8C(CO)O[C@H](O[C@H]1C(O)C2O)C(O)C8O)C(O)C7O)C(O)C6O)C(O)C5O)C(O)C4O)C(O)C3O` (stereo partly specified), the half-inhibitory concentration (IC50) was 1.4 µM with MCF7, 0.5 µM at Thioredoxin reductase [1] and 2.4 µM on Thioredoxin reductase [2].

Usually IC50 stands for the concentration needed to halve the response being measured.
